Measurements collected from several papers.
Compare with care: the assays were run in different laboratories.
Cell line: HepG2
Read-out: cell growth or viability

O=C(Nc1ccc(Oc2nnc(-c3ccc(Cl)cc3)c3ccccc23)cc1)c1cccc([N+](=O)[O-])c1
viability (MTT; 5 µM; 24 h): 5.16%

CC(=O)c1nn(-c2ccc(C)cc2)/c(=N/N=C(\C)c2ccc(NC(=O)c3ccccc3)cc2)s1
viability (MTT; 2.5 µM): 6.81%

O=C(C=Cc1ccccc1)Nc1ccc(Oc2nnc(-c3ccc(Cl)cc3)c3ccccc23)cc1
viability (MTT; 1.25 µM; 24 h): 37.4%

CCOC(=O)c1nn(-c2cccc(Cl)c2)/c(=N/N=C(\C)c2ccc(NC(=O)c3ccccc3)cc2)s1
viability (MTT; 0.312 µM): 3.54%

Cc1ccc(-c2cc(-c3ccc(Cl)cc3)c3c(=O)n(C)c(=O)n(C)c3n2)cc1
IC50 (MTT; 48 h): 7.42 µM

CC(=O)Nc1ccc(/C(C)=N/N=c2\sc(C(C)=O)nn2-c2ccc(C)cc2)cc1
viability (MTT; 10 µM): 48.8%

CC(=NNC(N)=S)c1ccc(Nc2nnc(-c3ccc(Cl)cc3)c3ccccc23)cc1
cell death (MTT; 1.25 µM): 92.3%

COc1ccc(-c2cc(-c3cccc(Br)c3)c3c(=O)[nH]c(=O)[nH]c3n2)cc1
IC50 (MTT; 48 h): 16.2 µM

CC(=O)c1nn(-c2ccccc2Cl)/c(=N/N=C(\C)c2ccc(NC(=O)c3ccccc3)cc2)s1
viability (MTT; 10 µM): 6.13%

CN(C)c1cc(NC(=O)c2ccccn2)c(O)c2c1C[C@H]1C[C@H]3[C@H](N(C)C)C(O)=C(C(N)=O)C(=O)[C@@]3(O)C(O)=C1C2=O
IC50 (ATP luminescence; 72 h): 187 µg/mL

O=C(Nc1ccccc1)Nc1ccc(Oc2nnc(-c3ccc(Cl)cc3)c3ccccc23)cc1
cell death (MTT; 5 µM): 94.9%

COc1ccc(-c2cc(-c3ccc(C)cc3)nc3[nH]c(=O)[nH]c(=O)c23)cc1OC
IC50 (MTT; 48 h): 34.7 µM

CC(=NNC(=S)Nc1ccccc1)c1ccc(Nc2nnc(-c3ccc(Cl)cc3)c3ccccc23)cc1
cell death (MTT; 1.25 µM): 50%

COc1ccc(-c2cc(-c3ccc(C)cc3)nc3c2c(=O)n(C)c(=O)n3C)cc1OC
IC50 (MTT; 48 h): 32.5 µM

CC(=NNC(=O)COc1ccc2c(C)c(Cc3ccccc3)c(=O)oc2c1C)c1ccc(Br)cc1
viability (MTT; 25 µg/mL): 44.2%
